ChEMBL document CHEMBL1240389, “In vitro and in vivo activities of the novel anticytomegalovirus compound AIC246” (Antimicrob Agents Chemother, 2010)
Active and inactive are the calls of the source. The rule behind the calls is not given here.

What was measured:
[1] = Selectivity index, ratio of CC50 for human MRC5 cells to EC50 for human cytomegalovirus infected in human MRC5 cells; assay type: toxicity, cell-based; settings: MRC5 cells infected with human cytomegalovirus, read-out: Selectivity Index
Summary of the method: (§1)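 SI = CC₅₀/EC₅₀ in the same fibroblast type. EC₅₀: GFP-expressing HCMV AD169, 3-fold dilutions, 7 days at 37°C, GFP units by CCD camera. CC₅₀ run in parallel: 1.5 × 10⁴ cells/well overnight, 3-fold dilutions from 0.33 mM (DMSO constant 0.66%), 7 days, alamarBlue fluorescence as % of untreated cells; ≥3 runs in duplicate.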

[2] = Cytotoxicity against HLF infected with human cytomegalovirus after 7 days by alamar blue assay; settings: HLF cells infected with human cytomegalovirus
Summary of the method: (§2)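 Fibroblasts seeded at 1.5 × 10⁴/well, incubated overnight, then given drug in 3-fold serial dilutions from 0.33 mM (DMSO constant 0.66%). After 7 days, alamarBlue added and fluorescence read; signal as % of untreated cell controls versus log concentration; CC50 from dose-response curves. At least three experiments with duplicates.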

[3] = Cytotoxicity against human MRC5 cells infected with human cytomegalovirus after 7 days by alamar blue assay; assay type: cell-based; summary of the method: as §2
[4] = Cytotoxicity against NHDF infected with human cytomegalovirus after 7 days by alamar blue assay; assay type: cell-based; settings: NHDF cells infected with human cytomegalovirus; summary of the method: as §2
[5] = Selectivity index, ratio of CC50 for HEL299 cells to EC50 for human cytomegalovirus infected in HEL299 cells; assay type: toxicity, cell-based, HEL 299; settings: read-out: Selectivity Index; summary of the method: as §1
[6] = Cytotoxicity against human HS27 cells infected with human cytomegalovirus after 7 days by alamar blue assay; assay type: cell-based; summary of the method: as §2
[7] = Cytotoxicity against HEL299 cells infected with human cytomegalovirus after 7 days by alamar blue assay; assay type: cell-based, HEL 299; summary of the method: as §2
[8] = Selectivity index, ratio of CC50 for human HS27 cells to EC50 for human cytomegalovirus infected in human HS27 cells; assay type: toxicity, cell-based; settings: HS27 cells infected with human cytomegalovirus, read-out: Selectivity Index; summary of the method: as §1
Human betaherpesvirus 5 [9] = assay: Antiviral activity against 1 MOI human cytomegalovirus AD169 infected in NHDF after 7 days by GFP-based fluorescent reduction assay; assay type: functional, organism-based; settings: Human betaherpesvirus 5, AD169, NHDF, 168 h
Summary of the method: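 NHDF cells (1.5 × 10⁴/well) infected with GFP-expressing HCMV AD169 at increasing MOI (0.003 to 1); after adsorption inoculum replaced, compound added in serial 3-fold dilutions, at least duplicate. 7 days at 37°C, medium swapped for PBS, GFP units read by CCD camera. EC₅₀ = 50% GFPU reduction versus no-drug virus control by nonlinear regression; at least triplicate experiments.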

Human betaherpesvirus 5 [10] = assay: Antiviral activity against human cytomegalovirus AD169 infected in NHDF at 20 uM treated after 33 hrs postinfection measured after 7 days by GFP-based fluorescent reduction assay; assay type: functional, organism-based
Human betaherpesvirus 5 [11] = assay: Antiviral activity against 0.01 MOI human cytomegalovirus AD169 infected in NHDF after 7 days by GFP-based fluorescent reduction assay; settings: Human betaherpesvirus 5, AD169, NHDF, 168 h
Human betaherpesvirus 5 [12] = assay: Antiviral activity against 0.1 MOI human cytomegalovirus AD169 infected in NHDF after 7 days by GFP-based fluorescent reduction assay; assay type: functional, organism-based; settings: Human betaherpesvirus 5, AD169, NHDF, 168 h
Summary of the method: (§3)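 NHDF cells (1.5 × 10⁴/well) infected with GFP-expressing HCMV AD169 at the stated MOI (range 0.003 to 1 tested). After adsorption the inoculum was replaced, and compound was added in 3-fold serial dilutions, each at least in duplicate. Cells were incubated 7 days at 37°C, then GFP units were read by CCD camera in PBS. EC₅₀ was taken as the % GFPU reduction versus no-drug control. At least triplicate experiments.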

Human betaherpesvirus 5 [13] = assay: Antiviral activity against human cytomegalovirus infected in NHDF after 7 days by GFP-based fluorescent reduction assay; assay type: functional, organism-based; settings: Human betaherpesvirus 5, NHDF, 168 h
Summary of the method: (§4)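 Fibroblasts of the stated type (1.5 × 10⁴/well) infected with GFP-expressing recombinant AD169 (HCMV-GFP MOI 0.1 or RV-HG MOI 0.2 to 0.5). After adsorption the inoculum was replaced, with 3-fold serial compound dilutions at least in duplicate, and 7 days at 37°C. GFP units were read by CCD camera in PBS. EC₅₀ was derived from GFPU reduction versus untreated infected wells; at least triplicate runs.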

Human betaherpesvirus 5 [14] = assay: Antiviral activity against human cytomegalovirus RV-HG infected in NHDF after 7 days by GFP-based fluorescent reduction assay; assay type: functional, organism-based; settings: Human betaherpesvirus 5, RV-HG, 168 h
Summary of the method: (§5)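 Incubated 7 days at 37°C, medium swapped for PBS, GFP units read by CCD-camera fluorescence imager. EC50/EC90 from % GFPU reduction versus untreated infected wells by nonlinear regression; at least triplicate experiments.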

Human betaherpesvirus 5 [15] = assay: Antiviral activity against human cytomegalovirus isolate E16415S infected in NHDF assessed as inhibition of virus-induced cytopathic effect after 6 to 7 days by giemsa staining; assay type: functional, organism-based; settings: Human betaherpesvirus 5, isolate E16415S
Summary of the method: (§6)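 Cell-associated virus (infected NHDF cells) used as inoculum, at MOI 0.001 to 0.002, mixed with uninfected NHDF (1 × 10⁴ to 3 × 10⁴ cells/well). Compound was added in 2-fold serial dilutions, final 250 to 0.00005 μM, in duplicates. Incubation was 6 to 7 days at 37°C, followed by Giemsa/formalin staining and visual CPE scoring. EC₅₀ is 50% CPE inhibition versus untreated infected control; at least two independent experiments.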

Human betaherpesvirus 5 [16] = assay: Antiviral activity against human cytomegalovirus infected in NHLF after 7 days by GFP-based fluorescent reduction assay; assay type: functional, organism-based; settings: Human betaherpesvirus 5, 168 h; summary of the method: as §4
Human betaherpesvirus 5 [17] = assay: Antiviral activity against human cytomegalovirus AD169 infected in NHDF after 7 days by GFP-based fluorescent reduction assay; assay type: functional, organism-based; settings: Human betaherpesvirus 5, AD169, NHDF, 168 h; summary of the method: as §5
Human betaherpesvirus 5 [18] = assay: Antiviral activity against human cytomegalovirus infected in HEL299 cells after 7 days by GFP-based fluorescent reduction assay; assay type: functional, organism-based; settings: Human betaherpesvirus 5, HEL 299, 168 h; summary of the method: as §4
Human betaherpesvirus 5 [19] = assay: Antiviral activity against 0.03 MOI human cytomegalovirus AD169 infected in NHDF after 7 days by GFP-based fluorescent reduction assay; assay type: functional, organism-based; settings: Human betaherpesvirus 5, AD169, NHDF, 168 h; summary of the method: as §3
Human betaherpesvirus 5 [20] = assay: Antiviral activity against human cytomegalovirus AD169 infected in NHDF assessed as inhibition of virus-induced cytopathic effect after 6 to 7 days by giemsa staining; assay type: functional, organism-based; settings: Human betaherpesvirus 5, AD169, NHDF
Summary of the method: (§7)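 NHDF cells (1 × 10⁴/well) mixed with cell-free virus (MOI 0.03) or with infected-cell suspension (MOI 0.001 to 0.002). Compound was added from DMSO stocks in 2-fold serial dilutions, final 250 to 0.00005 μM, in duplicates. Plates were incubated 6 to 7 days at 37°C or until 100% CPE in virus control, then fixed and stained with Giemsa/formalin and scored microscopically. EC₅₀ is 50% CPE inhibition versus untreated infected control.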

Human betaherpesvirus 5 [21] = assay: Antiviral activity against ganciclovir-resistant human cytomegalovirus isolate E17251S infected in NHDF assessed as inhibition of virus-induced cytopathic effect after 6 to 7 days by giemsa staining; assay type: functional, organism-based; settings: Human betaherpesvirus 5, isolate E17251S; summary of the method: as §6
Human betaherpesvirus 5 [22] = assay: Antiviral activity against 0.003 MOI human cytomegalovirus AD169 infected in NHDF after 7 days by GFP-based fluorescent reduction assay; assay type: functional, organism-based; settings: Human betaherpesvirus 5, AD169, NHDF, 168 h; summary of the method: as §3
Human betaherpesvirus 5 [23] = assay: Antiviral activity against ganciclovir-resistant human cytomegalovirus isolate 1947R infected in NHDF assessed as inhibition of virus-induced cytopathic effect after 6 to 7 days by giemsa staining; assay type: functional, organism-based; settings: Human betaherpesvirus 5, isolate 1947R; summary of the method: as §6
Human betaherpesvirus 5 [24] = assay: Antiviral activity against human cytomegalovirus infected in human HS27 cells after 7 days by GFP-based fluorescent reduction assay; assay type: functional, organism-based; settings: Human betaherpesvirus 5, HS27, 168 h
Summary of the method: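 GFP reduction assay run in HS27 foreskin fibroblasts instead of NHDF, infected with AD169-GFP; compounds in 3-fold serial dilutions, 7 days at 37°C, GFP units read by camera-based fluorescence detector after PBS exchange. EC50 from % GFPU reduction versus drug-free infected control; at least triplicate experiments.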

Human betaherpesvirus 5 [25] = assay: Antiviral activity against human cytomegalovirus isolate 472 infected in NHDF assessed as inhibition of virus-induced cytopathic effect after 6 to 7 days by giemsa staining; assay type: functional, organism-based; settings: Human betaherpesvirus 5, isolate 472, NHDF; summary of the method: as §7
Human betaherpesvirus 5 [26] = assay: Antiviral activity against human cytomegalovirus AD169 infected in NHDF at 10 times EC50 treated postinfection and measured after 7 days by GFP-based fluorescent reduction assay
Human betaherpesvirus 5 [27] = assay: Antiviral activity against human cytomegalovirus AD169 infected in NHDF assessed as inhibition of virus replication at 20 uM after 96 hrs by fluorescence assay; assay type: functional, organism-based
Human betaherpesvirus 5 [28] = assay: Antiviral activity against human cytomegalovirus Davis infected in NHDF assessed as inhibition of virus-induced cytopathic effect after 6 to 7 days by giemsa staining; assay type: functional, organism-based; settings: Human betaherpesvirus 5, Davis; summary of the method: as §7
[29] = system: Human herpesvirus 5 strain AD169; assay: Antiviral activity against ganciclovir-resistant human cytomegalovirus AD169 UL97 M460I infected in NHDF assessed as inhibition of virus-induced cytopathic effect after 6 to 7 days by giemsa staining; assay type: functional, organism-based; settings: Human betaherpesvirus 5, UL97 M460I; summary of the method: as §7
Human betaherpesvirus 5 [30] = assay: Antiviral activity against human cytomegalovirus AD169 infected in NHDF assessed as inhibition of virus replication at 50 nM measured after 24 to 72 hrs of compound wash by fluorescence assay; assay type: functional, organism-based
Human betaherpesvirus 5 [31] = assay: Antiviral activity against 0.3 MOI human cytomegalovirus AD169 infected in NHDF after 7 days by GFP-based fluorescent reduction assay; assay type: functional, organism-based; settings: Human betaherpesvirus 5, AD169, NHDF, 168 h; summary of the method: as §3

**Q.** Which selectivity ratio [1] does the source give for `Nc1nc(O)c2ncn(COC(CO)CO)c2n1` [GANCICLOVIR] here?
**A.** > 202

**Q.** What about the CC50 at 168 h [2] of the same molecule?
**A.** > 333000 nM

**Q.** What about the CC50 at 168 h [3] of the same molecule?
**A.** > 333000 nM

**Q.** What about the CC50 at 168 h [4] of the same molecule?
**A.** > 333000 nM

**Q.** What about the selectivity ratio [5] of the same molecule?
**A.** > 139

**Q.** What about the CC50 at 168 h [6] of the same molecule?
**A.** > 333000 nM

**Q.** And the CC50 at 168 h [7]?
**A.** > 333000 nM

**Q.** What about the selectivity ratio [8] of the same molecule?
**A.** > 1040

**Q.** With `Nc1nc2c(ncn2COC(CO)CO)c(=O)[nH]1` [GANCICLOVIR] as the molecule, how does the EC50 (Human betaherpesvirus 5 [9]) read?
**A.** 5260 nM

**Q.** What about the Activity (Human betaherpesvirus 5 [10]) of the same molecule?
**A.** Active

**Q.** What about the EC50 (Human betaherpesvirus 5 [11]) of the same molecule?
**A.** 680 nM

**Q.** And the EC50 (Human betaherpesvirus 5 [12])?
**A.** 2210 nM

**Q.** And the EC50 (Human betaherpesvirus 5 [13])?
**A.** 1910 nM

**Q.** What about the EC50 (Human betaherpesvirus 5 [14]) of the same molecule?
**A.** 2330 nM

**Q.** And the EC90 (Human betaherpesvirus 5 [14])?
**A.** 18300 nM

**Q.** And the EC50 (Human betaherpesvirus 5 [15])?
**A.** 1100 nM

**Q.** And the EC50 (Human betaherpesvirus 5 [16])?
**A.** 2070 nM

**Q.** And the EC50 (Human betaherpesvirus 5 [17])?
**A.** 1730 nM

**Q.** What about the EC90 (Human betaherpesvirus 5 [17]) of the same molecule?
**A.** 10700 nM

**Q.** What about the EC50 (Human betaherpesvirus 5 [18]) of the same molecule?
**A.** 2390 nM

**Q.** What about the EC50 (Human betaherpesvirus 5 [19]) of the same molecule?
**A.** 1740 nM

**Q.** And the EC50 (Human betaherpesvirus 5 [20])?
**A.** 4300 nM

**Q.** And the EC50 (Human betaherpesvirus 5 [21])?
**A.** 14000 nM

**Q.** And the EC50 (Human betaherpesvirus 5 [22])?
**A.** 990 nM

**Q.** And the EC50 (Human betaherpesvirus 5 [23])?
**A.** 15000 nM

**Q.** What about the EC50 (Human betaherpesvirus 5 [24]) of the same molecule?
**A.** 320 nM

**Q.** And the EC50 (Human betaherpesvirus 5 [25])?
**A.** 5000 nM

**Q.** And the Activity (Human betaherpesvirus 5 [26])?
**A.** Active

**Q.** And the Activity (Human betaherpesvirus 5 [27])?
**A.** Active

**Q.** What about the EC50 (Human betaherpesvirus 5 [28]) of the same molecule?
**A.** 2700 nM

**Q.** What about the EC50 [29] of the same molecule?
**A.** 12000 nM

**Q.** What about the Activity (Human betaherpesvirus 5 [30]) of the same molecule?
**A.** Active

**Q.** What about the EC50 (Human betaherpesvirus 5 [31]) of the same molecule?
**A.** 6510 nM
